From PubChem
HEK293 NFkB inh – inhibitors of the PMA/ionomycin-induced NF-kB reporter in HEK293 cells. AID 465. inhibition, % at 3 µM. HEK-293 NF-kB luciferase reporter, luminescence. 62,000 compounds, 0.21% hits;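 active = inhibition above the mean of all tested compounds plus 3 SD, cut at about 40% in these data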
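Timing: 1 h pretreatment, 16 h stimulation, 37 °C; system: HEK-293 cells with stable firefly luciferase reporter driven by four HIV NF-kB elements; doses: 3 µM once, 0.30% DMSO; measured by: luciferase luminescence; control set: DMSO and 10 µM reference inhibitor; repeats: single test; reagent: PMA plus ionomycin mix as NF-kB-activating stimulus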
HER2 expr 66K – Her2 kinase expression inhibition | P04626 | SKBR-3 HER2 protein level, AlphaScreen, 18-24 h; hits give low values | HER2 level % of control, % at 10 µM | 65,000 compounds, 0.69% hits | AID 645;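 active = HER2 level under 5% of the carrier-only control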;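 also: lower value means stronger loss of Her2 protein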
AP complement – orthogonal test for alternative complement pathway inhibitors | inhibition, % at 5 µM | 62,000 compounds, 0.08% hits | Human serum alternative complement pathway, LPS-coated ELISA, C3 deposition; tested in compound mixtures;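 active = inhibition above 30% in each of the two pooled mixtures holding the compound, so the lower value exceeds 30%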
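Test system: human serum alternative complement pathway, C3 deposition on LPS-coated wells; also added: Plate-bound LPS; doses: 5 µM per compound in ten-compound mixtures; schedule: 1 h at 37 °C; detection: Anti-C3 ELISA, OD 450 nm; evaluation: percent inhibition of C3 deposition onto LPS; repeats: two pool placements per compound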
Jurkat tox 60K – cytotoxic compounds reducing Jurkat cell viability. inhibition, % at 4 µM. Jurkat E6.1 viability, ATP luminescence, 48 h. 56,000 compounds, 1.2% hits. AID 463;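 active = inhibition above the mean inhibition of all tested compounds plus 3 SD, cut at about 28% in these data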
JNK3 inh – blocks human JNK3 kinase activity; P53779; purified JNK3 kinase activity, HTS; 60,000 compounds, 0.61% hits; AID 746; inhibition, % at 8 µM; in the data active = inhibition above about 17%
Target sequence (P53779 whole entry, looked up): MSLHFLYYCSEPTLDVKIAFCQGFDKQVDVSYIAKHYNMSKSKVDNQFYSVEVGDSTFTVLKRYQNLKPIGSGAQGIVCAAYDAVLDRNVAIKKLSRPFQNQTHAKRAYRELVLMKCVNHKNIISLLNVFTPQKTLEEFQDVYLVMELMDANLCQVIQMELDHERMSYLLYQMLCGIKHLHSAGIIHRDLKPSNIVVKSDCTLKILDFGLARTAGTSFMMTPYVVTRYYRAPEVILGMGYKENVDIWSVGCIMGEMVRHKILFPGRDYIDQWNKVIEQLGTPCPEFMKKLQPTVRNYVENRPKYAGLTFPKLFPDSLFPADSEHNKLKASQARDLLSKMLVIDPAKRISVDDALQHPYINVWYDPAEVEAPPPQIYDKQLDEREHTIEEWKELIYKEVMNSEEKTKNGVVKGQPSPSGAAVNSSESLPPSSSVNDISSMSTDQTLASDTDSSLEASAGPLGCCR
Hsp90 inh – displaces geldanamycin probe from tumor Hsp90; NCI-N417 lysate Hsp90, Cy3B-geldanamycin FP displacement; P07900; inhibition, % at 30 µM; AID 429; 64,000 compounds, 0.35% hits;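 active = inhibition above 50%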
Numbers stand for hits; - = inactive; . = not tested or not shown. A selection: hits, their analogues and other compounds. The true share with any hit is near 2.5%.

SMILES	HEK293 NFkB inh	HER2 expr 66K	AP complement	Jurkat tox 60K	JNK3 inh	Hsp90 inh
CC(N)=NCCC[C@H](N)C(=O)O	.	.	.	.	.	-
CCSCCOC(=O)C1=C(C)NC(=O)NC1c1ccccc1 (stereo unspecified)	-	-	-	-	-	88
CCCC(=O)Nc1cc(Cl)ccc1N1CCN(C(=O)CC)CC1	-	-	-	-	-	-
CC1(C)Cc2c(C#N)c(NCc3ccco3)nc(-c3ccco3)c2CO1	.	-	.	.	-	-
Cn1c(=O)c2c(nc(NCc3ccco3)n2C/C=C/c2ccccc2)n(C)c1=O	-	-	-	49.3	-	-
CCCCC/C=C\CC(O)/C=C/c1cccc(CC(O)CCCCO)n1 (stereo unspecified)	.	.	.	.	.	-
O=C(CSc1c2c(nc3ccc(Cl)cc13)CCCC2)N1CCN(C(=O)c2ccco2)CC1	-	-5.2	-	-	-	-
COCc1[nH]nc2c1C(c1ccc(OC)c(OC)c1)C(C#N)=C(N)O2 (stereo unspecified)	-	-	-	-	-	-
Cc1cc(=O)[nH]c(Nc2ccc(C(=O)OC(C)C)cc2)n1	-	-	-	-	-	-
Cc1ccc2c(c1)nnn2C1CCN(S(=O)(=O)c2ccc(C(=O)N3C(C)CCCC3C)cc2)CC1 (stereo unspecified)	-	-	-	43.4	-	-
Cc1c(C(=O)O)c(-c2ccccc2)nn1-c1ccccc1	-	-	-	-	-	-
Cc1cc(N2CCN(c3nc4ccccc4s3)CC2)n2ncnc2n1	-	-	-	82.9	-	-
CCN(CC)c1ccc2c(Cl)c(Br)c(=O)oc2c1	-	-27.5	-	-	-	-
CCCCS(=O)(=O)/C=C\C1C2C=CC(C2)C1S(=O)(=O)CCCC (stereo unspecified)	-	-	-	-	-	-
Cn1c(CSCc2ccc(F)cc2)nnc1SCC(=O)Nc1nccs1	-	-	-	-	-	-
Cc1c(-c2ccco2)[n+](=O)c2c(n1[O-])CCCCC2	-	-	-	.	.	.
N=c1n(CCO)c2ccccc2n1CCOc1ccc(Cl)cc1Cl	-	2.4	-	-	-	-
N#Cc1c(N)sc(=S)c2c1CCN(Cc1ccccc1)C2	-	0.0	-	-	-	-
Clc1ccc(CSC2=NCCCN2)cc1Cl	-	-16.6	-	-	-	-
CCOC(=O)NC1(Nc2ccc(Cl)cn2)Oc2ccccc2O1	-	-	-	33	-	50
CCCCCCCCCCCCCCCCCCOC[C@H](COP(=O)([O-])OCC[N+](C)(C)C)OC	.	.	.	.	.	-
CCCCC(C(=O)O)C(C)CC(=O)Nc1cccc(C(=O)O)c1 (stereo unspecified)	.	-21.9	.	.	-	-
O=C(Cc1ccc(Cl)c(Cl)c1)OCCN1CCCC1	.	.	.	.	.	-
Cc1cccc2cc(C#N)c(SCC(=O)N3CCC(C)CC3)nc12	-	-	-	-	-	-
COc1cc(C2C(C#N)=C(N)Oc3cc(N(C)C)ccc32)cc2c1OCO2 (stereo unspecified)	63.0	-	-	-	-	-
SMILES	HEK293 NFkB inh	HER2 expr 66K	AP complement	Jurkat tox 60K	JNK3 inh	Hsp90 inh
O=C1CC(c2cccnc2)c2cc3c(cc2N1)OCCO3 (stereo unspecified)	-	-	-	-	-	-
CCN(CCNC(=O)C1CCCN(Cc2nc(-c3ccc(OC)cc3)oc2C)C1)c1ccccc1 (stereo unspecified)	-	-	-	-	-	-
CS(=O)(=O)c1nc(-c2ccccc2)cc(C(F)(F)F)n1	-	-24	-	.	.	.
N=c1ccn(Cc2ccc(Cl)cc2)cc1	-	-	-	-	-	-
Cc1c(C(=O)OCC2CCCO2)[nH]c2c1C(=O)CC(c1ccc(N(C)C)cc1)C2 (stereo unspecified)	-	-	-	-	-	-
N#Cc1nc(COc2ccccc2F)oc1NCc1ccc(F)cc1	-	-	-	-	-	-
Cn1cnnc1SCC(=O)c1ccc2c(c1)CCCC2	-	-	-	-	-	54
CCOC(=O)C1CCN(Cc2ccccc2C(F)(F)F)CC1	-	-	-	-	-	-
CCOc1ccc(C2Oc3nc(SC)nnc3-c3ccccc3N2C(C)=O)cc1OC (stereo unspecified)	-	-	-	-	-	-
O=C(Nc1ccc2oc(Cc3ccc(Cl)cc3)nc2c1)c1cccnc1	-	-	-	34	-	-
CCN1CCN(c2ncnc3c2oc2nc(C(C)C)c4c(c23)CCC4)CC1	-	-	-	-	-	-
O=C(O)[C@@H]1C[C@H](C(=O)O)N1	.	.	.	.	.	-
CS(=O)(=O)c1ccc2nc(NC(NC(=O)c3ccco3)(C(F)(F)F)C(F)(F)F)sc2c1	.	-	.	.	-	-
COC(=O)CC1=C(C(=O)OC)C(c2ccc3c(c2Cl)OCO3)C(C#N)=C(N)O1 (stereo unspecified)	.	-22	-	.	-	-
Nc1nc2n(n1)C(c1cccs1)CC(c1ccc(Br)cc1)N2 (stereo unspecified)	.	-20.1	.	.	-	-
Cc1ccc(OCC(O)C(C)NC(C)C)c2c1CCC2 (stereo unspecified)	.	.	.	.	.	-
Cc1nn(C(C)C(=O)N2CCCCC2)c(=O)c2c1sc1ccccc12 (stereo unspecified)	-	-	-	-	-	-
COc1ccc([C@@H]2[C@H]3CN(C(C)=O)CC=C3C(C#N)=C(N)C2(C#N)C#N)c2ccccc12	-	-0.8	-	-	-	-
CCC(C(=O)NC1CCCC1)N(C(=O)Cn1nnc(-c2ccc(C)o2)n1)c1cnc2ccccc2c1 (stereo unspecified)	-	-8.5	-	-	-	-
CCSc1cnc(-c2ccccc2)n1CC	-	-	-	.	.	.
CCCCCOC(=O)c1[nH]c2c(c1C)C(=O)CC(c1ccco1)C2 (stereo unspecified)	-	-	-	101.0	-	-
CC(C)Cc1nc2oc3c(N4CCN(CCO)CC4)ncnc3c2c2c1CCCC2	-	-3.6	-	-	-	-
CN(C)S(=O)(=O)c1ccc(C(=O)Nc2ccnn2C2CCCCC2)cc1	-	-	-	-	-	-
CCN1CCN(C(=O)C2CCN(Cc3nc(-c4ccc(Cl)cc4)oc3C)CC2)CC1	-	-	-	-	-	-
CCc1ccc(-c2nc(CN3CCC(C(=O)NCCN(CC)c4ccccc4)CC3)c(C)o2)cc1	-	-12.5	-	-	-	-
CCCCCCNS(=O)(=O)c1nc2nc(C)cc(C)n2n1	-	-	-	-	-	-
Cn1c(Cl)nc2ccccc21	-	-	-	-	-	-
O=C1C2C3C=CC(CO)(O3)C2C(=O)N1c1ccccc1-c1ccccc1 (stereo unspecified)	-	-	-	61	-	-
Cc1cnc(C(=O)NCCc2ccc(S(=O)(=O)NC(=O)NC3CCCCC3)cc2)cn1	.	-	-	.	-	-
